Reference: ChEMBL document CHEMBL3585295, “Synthesis and discovery of (I-3,II-3)-biacacetin as a novel non-zinc binding inhibitor of MMP-2 and MMP-9” (Bioorg Med Chem, 2015)
Active and inactive are the calls of the source. No cut-off for these calls is given here.

What was measured:
[1] = target: 72 kDa type IV collagenase (Homo sapiens) (UniProt P08253); test: Inhibition of MMP-2 activity in human HT1080 cells by gelatin zymography; assay type: cell-based; settings: HT-1080
Procedure, shortened: (§1)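 HT1080 human fibrosarcoma cells grown in DMEM with 10% FBS; cells treated with compound, 0.5% DMSO as vehicle control, dose series 2.5–10 µM. Conditioned media run on 10% polyacrylamide/0.4% SDS gels containing 2 mg/ml gelatin, non-reducing, 120 V 150 min. Gels washed in 2.5% Triton X-100 30 min, developed overnight at 37 °C (50 mM Tris–HCl pH 7.6, 200 mM NaCl, 5 mM CaCl2, 0.2% Brij-35). Bands quantified densitometrically as % inhibition; triplicates, three independent experiments.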

[2] = target: Matrix metalloproteinase-9 (Homo sapiens) (UniProt P14780); test: Inhibition of MMP-9 activity in human HT1080 cells by gelatin zymography; assay type: cell-based; settings: HT-1080; procedure, shortened: as §1
[3] = target: Matrix metalloproteinase-9 (Homo sapiens) (UniProt P14780); test: Inhibition of MMP-9 activity in human HT1080 cells at 5 uM by gelatin zymography; assay type: cell-based; settings: HT-1080; procedure, shortened: as §1
[4] = target: 72 kDa type IV collagenase (Homo sapiens) (UniProt P08253); test: Inhibition of MMP-2 activity in human HT1080 cells at 5 uM by gelatin zymography; assay type: cell-based; settings: HT-1080; procedure, shortened: as §1
[5] = target: Matrix metalloproteinase 2/9 (Homo sapiens) (UniProt P08253+P14780); test: Inhibition of MMP2/9 in human HT1080 cells assessed as reduction in degradation of fluorescien gelatin at 5 uM after 24 hrs by gelatin degradation assay; assay type: cell-based; settings: HT-1080
Procedure, shortened: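 HT1080 cells exposed to 5 µM compound for 24 h at 37 °C on fluorescent gelatin. Cells then fixed, mounted in antifade reagent and imaged by inverted fluorescence microscopy. Degradation of the fluorescent gelatin compared with control.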

HT-1080 = test: Inhibition of cell migration in human HT1080 cells at 5 uM after 24 hrs by transwell migration assay; assay type: functional, cell-based
Procedure, shortened: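 Transwell migration: 8 × 10^4 HT1080 cells in serum-free medium with compound placed in upper chamber; lower chamber held DMEM with 10% FBS as attractant. After 24 h, non-migrated cells swabbed off; migrated cells stained with crystal violet and counted in five random fields, expressed as % of control.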

[6] = Cytotoxicity against human HT1080 cells up to 7.5 uM; assay type: cell-based; settings: ht-1080
[7] = target: 72 kDa type IV collagenase (Homo sapiens) (UniProt P08253); test: Inhibition of MMP-2 activity in human HT1080 cells at 10 uM by gelatin zymography; assay type: cell-based; settings: HT-1080; procedure, shortened: as §1
[8] = target: Matrix metalloproteinase-9 (Homo sapiens) (UniProt P14780); test: Inhibition of MMP-9 activity in human HT1080 cells at 10 uM by gelatin zymography; assay type: cell-based; settings: HT-1080; procedure, shortened: as §1

Chain of 72 kDa type IV collagenase (Homo sapiens) (P08253 110-660 limits assumed): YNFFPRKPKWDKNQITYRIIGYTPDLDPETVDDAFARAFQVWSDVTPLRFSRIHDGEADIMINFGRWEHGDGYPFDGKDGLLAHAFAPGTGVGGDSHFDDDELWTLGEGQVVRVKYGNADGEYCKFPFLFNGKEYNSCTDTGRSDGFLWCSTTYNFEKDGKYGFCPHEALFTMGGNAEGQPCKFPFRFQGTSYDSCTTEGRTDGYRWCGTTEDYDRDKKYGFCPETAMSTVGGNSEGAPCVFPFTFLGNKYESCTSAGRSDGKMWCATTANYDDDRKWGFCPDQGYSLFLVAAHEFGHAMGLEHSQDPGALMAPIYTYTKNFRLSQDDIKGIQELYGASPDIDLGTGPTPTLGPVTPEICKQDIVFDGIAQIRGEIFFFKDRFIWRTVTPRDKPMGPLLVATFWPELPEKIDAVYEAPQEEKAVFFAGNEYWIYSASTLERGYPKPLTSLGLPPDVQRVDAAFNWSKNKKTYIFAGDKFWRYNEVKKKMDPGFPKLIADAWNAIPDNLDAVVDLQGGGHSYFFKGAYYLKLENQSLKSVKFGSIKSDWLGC
Chain of Matrix metalloproteinase-9 (Homo sapiens) (P14780 whole entry): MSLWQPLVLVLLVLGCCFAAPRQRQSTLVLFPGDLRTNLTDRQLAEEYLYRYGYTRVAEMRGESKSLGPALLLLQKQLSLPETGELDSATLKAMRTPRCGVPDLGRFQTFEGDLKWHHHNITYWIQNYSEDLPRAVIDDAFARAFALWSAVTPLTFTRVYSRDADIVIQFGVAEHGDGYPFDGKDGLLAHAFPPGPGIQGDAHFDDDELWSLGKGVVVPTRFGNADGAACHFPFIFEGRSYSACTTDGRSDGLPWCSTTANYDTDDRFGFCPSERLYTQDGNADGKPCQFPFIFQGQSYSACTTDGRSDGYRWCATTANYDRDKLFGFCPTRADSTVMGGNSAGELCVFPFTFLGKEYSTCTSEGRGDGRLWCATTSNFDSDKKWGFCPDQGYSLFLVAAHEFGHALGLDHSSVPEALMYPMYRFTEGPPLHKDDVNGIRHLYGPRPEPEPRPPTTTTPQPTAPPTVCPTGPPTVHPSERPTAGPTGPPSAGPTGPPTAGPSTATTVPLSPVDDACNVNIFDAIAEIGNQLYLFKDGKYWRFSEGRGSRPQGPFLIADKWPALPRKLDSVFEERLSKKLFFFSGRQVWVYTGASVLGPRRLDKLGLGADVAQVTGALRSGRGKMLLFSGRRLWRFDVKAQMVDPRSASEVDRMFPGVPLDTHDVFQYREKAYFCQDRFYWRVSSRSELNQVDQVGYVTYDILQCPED
Chain of Matrix metalloproteinase 2/9 (Homo sapiens) (P08253 whole entry, looked up): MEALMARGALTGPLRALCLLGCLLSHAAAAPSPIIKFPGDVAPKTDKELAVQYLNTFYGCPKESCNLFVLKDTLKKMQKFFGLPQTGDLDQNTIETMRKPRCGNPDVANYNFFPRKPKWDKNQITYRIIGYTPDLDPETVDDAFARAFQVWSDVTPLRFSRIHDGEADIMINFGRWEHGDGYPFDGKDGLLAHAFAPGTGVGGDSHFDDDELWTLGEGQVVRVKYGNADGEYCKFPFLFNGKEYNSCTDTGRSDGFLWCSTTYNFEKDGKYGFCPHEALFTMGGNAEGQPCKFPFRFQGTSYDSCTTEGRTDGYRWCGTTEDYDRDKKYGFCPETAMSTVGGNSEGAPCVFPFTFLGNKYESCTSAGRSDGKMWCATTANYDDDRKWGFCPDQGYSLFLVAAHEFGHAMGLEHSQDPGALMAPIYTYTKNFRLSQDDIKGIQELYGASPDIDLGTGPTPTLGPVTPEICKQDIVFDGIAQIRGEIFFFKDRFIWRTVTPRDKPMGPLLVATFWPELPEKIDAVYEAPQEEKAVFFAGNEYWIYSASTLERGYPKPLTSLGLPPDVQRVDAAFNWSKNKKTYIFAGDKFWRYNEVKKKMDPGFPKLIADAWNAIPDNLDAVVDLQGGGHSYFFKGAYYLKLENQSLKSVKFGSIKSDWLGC
Chain of Matrix metalloproteinase 2/9 (Homo sapiens) (P14780 whole entry, looked up): as the sequence (P14780 whole entry) above

Structure (SMILES)	inhibition [1]	inhibition [2]	inhibition [7]	also measured
COc1ccccc1-c1oc2ccccc2c(=O)c1-c1c(-c2ccccc2OC)oc2ccccc2c1=O	inactive	inactive		
COc1cc(OC)c2c(=O)c(-c3c(-c4ccccc4)oc4cc(OC)cc(OC)c4c3=O)c(-c3ccccc3)oc2c1	inactive	inactive		
COc1ccc(-c2oc3ccccc3c(=O)c2-c2c(-c3ccc(OC)cc3)oc3ccccc3c2=O)cc1	inactive	inactive		
COc1ccc(-c2cc(=O)c3c(O)cc(O)cc3o2)cc1				inhibition [3]: inactive; inhibition [4]: inactive
COc1ccc(-c2oc3cc(O)cc(O)c3c(=O)c2-c2c(-c3ccc(OC)cc3)oc3cc(O)cc(O)c3c2=O)cc1	Dose-dependent effect	Dose-dependent effect	90%	inhibition [3]: 90%; inhibition [5]: Active; inhibition (HT-1080): Active; Activity [6]: Non-toxic; inhibition [4]: 60%; inhibition [8]: 90%
COc1ccc(-c2oc3cc(OC)cc(OC)c3c(=O)c2-c2c(-c3ccc(OC)cc3)oc3cc(OC)cc(OC)c3c2=O)cc1	inactive	inactive		
O=c1c(-c2c(-c3ccco3)oc3ccccc3c2=O)c(-c2ccco2)oc2ccccc12			Active	
COc1ccc(-c2oc3cc(O)cc(O)c3c(=O)c2-c2c(-c3ccc(OC)c(OC)c3)oc3cc(O)cc(O)c3c2=O)cc1OC			Active	
O=c1c(-c2c(-c3ccccc3)oc3cc(O)ccc3c2=O)c(-c2ccccc2)oc2cc(O)ccc12			inactive	inhibition [8]: inactive
COc1ccc2c(=O)c(-c3c(-c4ccccc4)oc4cc(OC)ccc4c3=O)c(-c3ccccc3)oc2c1	inactive	inactive		
O=c1c(-c2c(/C=C/c3ccccc3)oc3ccccc3c2=O)c(/C=C/c2ccccc2)oc2ccccc12			inactive	inhibition [8]: inactive
